Laboratory results: ChEMBL document CHEMBL5705891, “Small-molecule kinase inhibitors provide insight into Mps1 cell cycle function” (Nat Chem Biol, 2010)
pKd: −log10 of the molar value. Active and inactive are the calls of the source. The rule behind the calls is not given here.

What was measured:
[1] = target: Serine/threonine-protein kinase TAO3 (Homo sapiens) (UniProt Q9H2K8); test: Inhibition of TAOK3 (unknown origin) assessed as residual enzyme activity at 10 uM by Ambit kinase binding assay relative to control
[2] = target: Serine/threonine-protein kinase 25 (Homo sapiens) (UniProt O00506); test: Inhibition of YSK1 (unknown origin) assessed as residual enzyme activity at 10 uM by Ambit kinase binding assay relative to control
[3] = target: SRSF protein kinase 1 (Homo sapiens) (UniProt Q96SB4); test: Inhibition of SRPK1 (unknown origin) assessed as residual enzyme activity at 10 uM by Ambit kinase binding assay relative to control
[4] = target: Cyclin-dependent kinase 7 (Homo sapiens) (UniProt P50613); test: Inhibition of CDK7 (unknown origin) assessed as residual enzyme activity at 10 uM by Ambit kinase binding assay relative to control
[5] = target: Ribosomal protein S6 kinase alpha-4 (Homo sapiens) (UniProt O75676); test: Inhibition of RPS6KA4 kinase domain 2 (unknown origin) assessed as residual enzyme activity at 10 uM by Ambit kinase binding assay relative to control
[6] = target: Ribosomal protein S6 kinase alpha-6 (Homo sapiens) (UniProt Q9UK32); test: Inhibition of RPS6KA6 kinase domain 2 (unknown origin) assessed as residual enzyme activity at 10 uM by Ambit kinase binding assay relative to control
[7] = target: Calcium/calmodulin-dependent protein kinase kinase 1 (Homo sapiens) (UniProt Q8N5S9); test: Inhibition of CAMKK1 (unknown origin) assessed as residual enzyme activity at 10 uM by Ambit kinase binding assay relative to control
[8] = target: Mitogen-activated protein kinase 12 (Homo sapiens) (UniProt P53778); test: Inhibition of p38-gamma (unknown origin) assessed as residual enzyme activity at 10 uM by Ambit kinase binding assay relative to control
[9] = target: Inhibitor of nuclear factor kappa-B kinase subunit epsilon (Homo sapiens) (UniProt Q14164); test: Inhibition of IKK-epsilon (unknown origin) assessed as residual enzyme activity at 10 uM by Ambit kinase binding assay relative to control
[10] = target: TRAF2 and NCK-interacting protein kinase (Homo sapiens) (UniProt Q9UKE5); test: Inhibition of TNIK (unknown origin) assessed as residual enzyme activity at 10 uM by Ambit kinase binding assay relative to control
Activated CDC42 kinase 1 = Activated CDC42 kinase 1 (Homo sapiens, UniProt Q07912); test: Inhibition of TNK2 (unknown origin) assessed as residual enzyme activity at 10 uM by Ambit kinase binding assay relative to control
HCT-116 = test: Antiproliferative activity against human HCT-116 cells with p53-/- at 10 uM measured after 96 hrs in presence of Z-VAD-FMK by Syto60 staining based assay; assay type: functional, cell-based
MCF-10A = test: Antiproliferative activity against human MCF-10A cells at 10 uM incubated for 4 days by Syto60 staining based assay; assay type: toxicity, cell-based; conditions: 96 h, time 4 day
In short: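 Proliferation read by Syto60 nucleic acid stain fluorescence (excitation 635 nm, emission 695 nm) after treatment for up to 96 h. Each time point normalized to its DMSO control. Mean ± SD from 4 independent experiments. Cells kept at 37°C, 5% CO2 in 10% FBS-supplemented medium.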

[11] = target: T1, Insulin receptor-related protein (Homo sapiens, UniProt P14616); test: Inhibition of INSRR (unknown origin) assessed as residual enzyme activity at 10 uM by Ambit kinase binding assay relative to control
[12] = system: Proto-oncogene tyrosine-protein kinase receptor Ret (Homo sapiens), P07949 [V804M]; test: Inhibition of RET V804M mutant (unknown origin) assessed as residual enzyme activity at 10 uM by Ambit kinase binding assay relative to control
[13] = target: T1, Insulin receptor-related protein; test: Binding affinity to INSRR (unknown origin) assessed as dissociation constant by Ambit kinase binding assay
[14] = target: Dual specificity protein kinase CLK4 (Homo sapiens) (UniProt Q9HAZ1); test: Inhibition of CLK4 (unknown origin) assessed as residual enzyme activity at 10 uM by Ambit kinase binding assay relative to control
[15] = target: Myosin-IIIb (Homo sapiens) (UniProt Q8WXR4); test: Inhibition of MYO3B (unknown origin) assessed as residual enzyme activity at 10 uM by Ambit kinase binding assay relative to control
[16] = Inhibition of Mps1 in Potoroo PTK2 cells expressing EyFP-tagged human Mad2 assessed as decrease in Mad2 recruitment to kinetochore at 10 uM incubated for 1 hr by fluorescence based imaging analysis relative to control; design: species or system Pt K2; conditions: Potorous tridactylus
In short: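 PtK2 (male Potorous tridactylus kidney) cells stably expressing human Mad2-EYFP, cultured in Advanced MEM with 2% FBS. Cells were pretreated 1 h with 10 μM inhibitor or DMSO, then given DMSO or nocodazole (200 ng·ml⁻¹). Time-lapse imaging ran at 37°C from NEBD. Kinetochore Mad2-EYFP density was background-corrected and normalized. N=20–29 cells; 95% CI; Student's t test.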

[17] = target: Proto-oncogene tyrosine-protein kinase ROS (Homo sapiens) (UniProt P08922); test: Inhibition of ROS1 (unknown origin) assessed as residual enzyme activity at 10 uM by Ambit kinase binding assay relative to control
HeLa S3 = test: Reversal of nocodazole-induced mitotic arrest in human HeLa S3 cells expressing histone H2B-GFP assessed as DNA decondensation at 10 uM measured for 20 to 60 mins by immunofluorescence analysis; assay type: functional, cell-based; conditions: time 20-60 min
In short: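 HeLa S3 H2B-GFP cells were held in nocodazole (200 ng·ml⁻¹) with or without inhibitor. Mitotic exit was scored as DNA decondensation and nuclear envelope reassembly, imaged every 5 min (60X objective); 150 cells counted per population.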

[18] = target: Mitogen-activated protein kinase 1 (Homo sapiens, UniProt P28482); test: Binding affinity to ERK2 (unknown origin) assessed as dissociation constant by Ambit kinase binding assay
[19] = target: Cyclin-G-associated kinase (Homo sapiens, UniProt O14976); test: Binding affinity to GAK (unknown origin) assessed as dissociation constant by Ambit kinase binding assay
U2OS [20] = test: Reversal of paclitaxel-induced mitotic arrest in human U2OS cells assessed as Ser10 phosphorylated Histone H3-positive 4c population at 10 uM incubated for 16 hrs by flow cytometry (reference value: 25 %); assay type: functional
[21] = target: Serine/threonine-protein kinase Chk2 (Homo sapiens) (UniProt O96017); test: Inhibition of CHEK2 (unknown origin) assessed as residual enzyme activity at 10 uM by Ambit kinase binding assay relative to control
U2OS [22] = test: Reversal of nocodazole-induced mitotic arrest in human U2OS cells assessed as decrease in cyclin B level at 0.3 to 10 uM incubated for 4 hrs by immunoblot analysis; assay type: functional, cell-based; conditions: dose 0.3-10 µM

T1 sequence (P14616 27-742 limits assumed): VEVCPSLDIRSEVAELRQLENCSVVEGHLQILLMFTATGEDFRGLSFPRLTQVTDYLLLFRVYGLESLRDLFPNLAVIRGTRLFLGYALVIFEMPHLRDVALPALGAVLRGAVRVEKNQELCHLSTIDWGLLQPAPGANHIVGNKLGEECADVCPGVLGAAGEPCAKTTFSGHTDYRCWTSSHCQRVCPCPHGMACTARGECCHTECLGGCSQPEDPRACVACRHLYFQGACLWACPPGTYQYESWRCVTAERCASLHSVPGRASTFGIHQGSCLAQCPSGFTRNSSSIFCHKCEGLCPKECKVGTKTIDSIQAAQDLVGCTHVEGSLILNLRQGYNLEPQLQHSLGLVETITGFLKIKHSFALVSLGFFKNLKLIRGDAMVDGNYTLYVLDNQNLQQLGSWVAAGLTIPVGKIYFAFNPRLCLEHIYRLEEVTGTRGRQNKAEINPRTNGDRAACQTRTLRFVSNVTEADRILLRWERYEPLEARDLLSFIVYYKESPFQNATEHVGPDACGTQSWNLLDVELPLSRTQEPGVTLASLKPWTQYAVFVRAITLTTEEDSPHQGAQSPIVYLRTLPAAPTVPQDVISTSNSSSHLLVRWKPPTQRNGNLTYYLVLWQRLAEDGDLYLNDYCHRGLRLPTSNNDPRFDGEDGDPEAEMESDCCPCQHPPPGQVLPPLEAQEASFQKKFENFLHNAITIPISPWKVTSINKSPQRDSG
T1 sequence (P14616 747-1297 limits assumed): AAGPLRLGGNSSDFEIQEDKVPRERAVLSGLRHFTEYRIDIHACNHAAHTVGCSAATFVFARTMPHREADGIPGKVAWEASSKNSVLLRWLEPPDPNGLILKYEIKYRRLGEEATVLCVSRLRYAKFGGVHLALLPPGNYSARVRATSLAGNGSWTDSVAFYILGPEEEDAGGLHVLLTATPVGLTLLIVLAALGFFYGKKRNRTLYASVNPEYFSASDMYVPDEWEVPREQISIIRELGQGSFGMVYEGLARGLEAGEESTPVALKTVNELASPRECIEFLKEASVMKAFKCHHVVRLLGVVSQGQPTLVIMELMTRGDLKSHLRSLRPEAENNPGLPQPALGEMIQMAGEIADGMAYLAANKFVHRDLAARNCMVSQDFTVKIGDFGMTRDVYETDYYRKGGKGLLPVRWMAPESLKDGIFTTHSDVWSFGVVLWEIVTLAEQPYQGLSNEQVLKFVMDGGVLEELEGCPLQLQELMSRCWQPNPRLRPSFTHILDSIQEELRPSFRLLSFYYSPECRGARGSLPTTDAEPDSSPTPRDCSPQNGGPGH
Chain of Ribosomal protein S6 kinase alpha-4 (Homo sapiens) (O75676 whole entry, looked up, the tested form may be a part): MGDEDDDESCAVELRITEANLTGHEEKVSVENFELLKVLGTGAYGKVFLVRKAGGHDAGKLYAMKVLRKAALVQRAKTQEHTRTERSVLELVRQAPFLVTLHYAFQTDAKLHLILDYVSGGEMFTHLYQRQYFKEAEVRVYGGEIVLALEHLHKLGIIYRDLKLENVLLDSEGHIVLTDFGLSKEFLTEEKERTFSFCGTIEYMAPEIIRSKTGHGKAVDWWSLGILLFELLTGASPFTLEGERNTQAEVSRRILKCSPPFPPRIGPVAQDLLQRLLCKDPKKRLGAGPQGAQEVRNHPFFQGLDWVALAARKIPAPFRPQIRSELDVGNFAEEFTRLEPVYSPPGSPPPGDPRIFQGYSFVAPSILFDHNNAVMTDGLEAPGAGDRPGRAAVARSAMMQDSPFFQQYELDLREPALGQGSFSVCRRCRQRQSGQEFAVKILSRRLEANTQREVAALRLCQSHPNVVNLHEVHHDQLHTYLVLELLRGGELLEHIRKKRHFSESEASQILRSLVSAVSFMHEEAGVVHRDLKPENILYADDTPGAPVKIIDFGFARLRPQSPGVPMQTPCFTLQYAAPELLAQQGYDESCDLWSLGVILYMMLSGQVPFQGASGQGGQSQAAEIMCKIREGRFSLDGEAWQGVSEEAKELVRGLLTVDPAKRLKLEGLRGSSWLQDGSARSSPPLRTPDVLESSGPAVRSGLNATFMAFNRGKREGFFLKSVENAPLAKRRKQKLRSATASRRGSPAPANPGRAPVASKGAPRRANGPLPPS
Chain of Myosin-IIIb (Homo sapiens) (Q8WXR4 whole entry): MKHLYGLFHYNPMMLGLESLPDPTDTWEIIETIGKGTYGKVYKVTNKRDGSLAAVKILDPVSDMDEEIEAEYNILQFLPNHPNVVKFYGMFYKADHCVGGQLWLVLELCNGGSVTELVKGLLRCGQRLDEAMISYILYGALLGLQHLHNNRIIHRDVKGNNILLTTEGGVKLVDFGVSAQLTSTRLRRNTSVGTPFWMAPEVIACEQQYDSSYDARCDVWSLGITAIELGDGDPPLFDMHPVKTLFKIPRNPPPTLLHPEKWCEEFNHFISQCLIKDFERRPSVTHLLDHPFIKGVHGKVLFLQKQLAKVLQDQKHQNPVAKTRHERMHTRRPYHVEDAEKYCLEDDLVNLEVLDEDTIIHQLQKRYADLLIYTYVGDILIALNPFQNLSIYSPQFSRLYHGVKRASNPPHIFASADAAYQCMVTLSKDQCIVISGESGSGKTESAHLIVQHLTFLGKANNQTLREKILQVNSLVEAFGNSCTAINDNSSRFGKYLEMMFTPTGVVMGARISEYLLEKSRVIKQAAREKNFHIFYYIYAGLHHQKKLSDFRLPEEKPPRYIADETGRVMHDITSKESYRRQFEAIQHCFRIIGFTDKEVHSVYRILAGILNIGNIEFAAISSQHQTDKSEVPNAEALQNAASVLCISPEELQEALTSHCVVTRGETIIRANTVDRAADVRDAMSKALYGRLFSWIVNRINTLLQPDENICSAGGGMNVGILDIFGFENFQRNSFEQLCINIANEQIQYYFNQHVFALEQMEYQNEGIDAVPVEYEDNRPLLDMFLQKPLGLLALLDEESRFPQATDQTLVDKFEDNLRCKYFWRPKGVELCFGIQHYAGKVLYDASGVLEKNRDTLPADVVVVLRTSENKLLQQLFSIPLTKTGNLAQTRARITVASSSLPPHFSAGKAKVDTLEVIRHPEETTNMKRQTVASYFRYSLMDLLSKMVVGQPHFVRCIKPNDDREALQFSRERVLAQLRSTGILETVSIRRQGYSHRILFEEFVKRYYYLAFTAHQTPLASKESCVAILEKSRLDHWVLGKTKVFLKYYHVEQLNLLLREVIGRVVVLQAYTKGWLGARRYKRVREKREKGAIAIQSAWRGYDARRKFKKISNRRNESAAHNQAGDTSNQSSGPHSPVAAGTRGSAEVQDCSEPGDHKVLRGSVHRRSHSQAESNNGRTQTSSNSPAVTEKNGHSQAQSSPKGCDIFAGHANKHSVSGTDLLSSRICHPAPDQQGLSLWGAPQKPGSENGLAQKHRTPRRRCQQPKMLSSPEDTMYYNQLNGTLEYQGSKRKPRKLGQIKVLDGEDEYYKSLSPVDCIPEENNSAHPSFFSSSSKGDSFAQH
Chain of Proto-oncogene tyrosine-protein kinase receptor Ret (Homo sapiens), P07949 [V804M] (P07949 whole entry V804M): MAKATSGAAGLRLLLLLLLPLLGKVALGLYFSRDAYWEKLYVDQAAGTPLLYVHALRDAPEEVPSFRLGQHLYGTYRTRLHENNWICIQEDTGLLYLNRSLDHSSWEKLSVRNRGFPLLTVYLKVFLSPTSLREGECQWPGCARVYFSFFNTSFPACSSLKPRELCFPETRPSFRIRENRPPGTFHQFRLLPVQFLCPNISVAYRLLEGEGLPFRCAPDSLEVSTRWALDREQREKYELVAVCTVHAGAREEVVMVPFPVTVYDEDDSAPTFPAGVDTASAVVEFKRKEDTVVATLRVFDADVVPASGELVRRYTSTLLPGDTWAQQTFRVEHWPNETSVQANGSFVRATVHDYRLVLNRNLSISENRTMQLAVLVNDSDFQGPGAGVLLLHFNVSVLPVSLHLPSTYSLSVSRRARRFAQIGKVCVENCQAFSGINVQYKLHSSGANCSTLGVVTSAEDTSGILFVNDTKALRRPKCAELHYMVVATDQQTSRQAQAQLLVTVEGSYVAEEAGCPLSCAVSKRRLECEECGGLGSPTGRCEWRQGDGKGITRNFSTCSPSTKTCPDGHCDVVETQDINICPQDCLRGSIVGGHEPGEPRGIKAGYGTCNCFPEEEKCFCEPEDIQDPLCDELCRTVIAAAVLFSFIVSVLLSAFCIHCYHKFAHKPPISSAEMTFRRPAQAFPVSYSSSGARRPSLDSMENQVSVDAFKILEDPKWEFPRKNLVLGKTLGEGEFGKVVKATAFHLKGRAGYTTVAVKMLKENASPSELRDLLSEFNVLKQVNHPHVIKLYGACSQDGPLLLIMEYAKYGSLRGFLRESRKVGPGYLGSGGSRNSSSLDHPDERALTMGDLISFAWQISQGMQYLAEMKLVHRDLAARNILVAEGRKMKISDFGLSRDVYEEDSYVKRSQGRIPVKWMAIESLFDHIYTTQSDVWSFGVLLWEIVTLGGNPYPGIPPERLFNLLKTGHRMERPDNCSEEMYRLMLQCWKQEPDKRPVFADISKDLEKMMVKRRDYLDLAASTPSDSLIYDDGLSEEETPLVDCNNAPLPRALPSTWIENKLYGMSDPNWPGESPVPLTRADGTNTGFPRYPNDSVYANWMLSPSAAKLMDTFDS
Chain of Mitogen-activated protein kinase 1 (P28482 whole entry): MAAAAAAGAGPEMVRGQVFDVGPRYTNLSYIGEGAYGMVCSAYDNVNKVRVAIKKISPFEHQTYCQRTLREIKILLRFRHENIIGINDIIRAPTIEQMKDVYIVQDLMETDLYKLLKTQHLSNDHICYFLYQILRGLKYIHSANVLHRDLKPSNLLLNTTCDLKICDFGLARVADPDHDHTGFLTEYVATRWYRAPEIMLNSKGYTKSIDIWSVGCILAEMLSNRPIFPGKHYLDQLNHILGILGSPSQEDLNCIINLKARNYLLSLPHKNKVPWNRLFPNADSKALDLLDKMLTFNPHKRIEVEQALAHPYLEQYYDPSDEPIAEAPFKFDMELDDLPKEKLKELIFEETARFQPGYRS

O=C1c2ccccc2-c2n[nH]c3cccc1c23
Activity [1]: 22%
Activity [2]: 28%
Activity [3]: 32%
Activity [4]: 26%
Activity [5]: 3.4%
Activity [6]: 3%
Activity [7]: 10%
Activity [8]: 21%
Activity [9]: 12%
Activity [10]: 18%

COc1cc(N2CCC(O)CC2)ccc1Nc1cc(Nc2ccccc2S(=O)(=O)C(C)C)c2cc[nH]c2n1
Activity (Activated CDC42 kinase 1): 14%
Activity (HCT-116): Active
Activity (MCF-10A): Toxic
Activity [11]: 2%
Activity [12]: 0.5%
pKd [13]: 5.92
Activity [14]: 18%
Activity [15]: 28%
inhibition at 10 µM [16]: 80%
Activity [17]: 12%
Activity (HeLa S3): Active
pKd [18]: 5.54
pKd [19]: 5.96
Activity (U2OS [20]): 1%
Activity [21]: 7.3%
Activity (U2OS [22]): Active
